# Columns and labels:
# HUVEC [1] = assay: Growth inhibitory activity against human umbilical vein endothelial cells (HUVEC) proliferation using MTT colorimetric method; assay type: functional, cell-based
# How it was run: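 HUVEC seeded at 10,000 cells/well in growth-factor-containing EGM-2 and left 4 h to adhere. Compounds diluted in medium were added, followed by 72 h incubation at 37 in humidified 5% CO2. Viability was read by MTT colorimetric assay. IC50 came from nonlinear regression.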
# HUVEC [2] = assay: Percentage inhibition against growth factor induced tube formation by human umbilical vein endothelial cells (HUVEC) at 10 ug/mL concentration; assay type: functional
# How it was run: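 HUVEC plated at 5000 cells/well on solidified Matrigel and incubated 16 h at 37 in humidified 5% CO2, with compound at 10 μg/mL, in triplicate. Cells were then stained with toluidine blue in 4% paraformaldehyde and photographed. A blinded observer counted tube branches per well. Inhibition was expressed relative to untreated control.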
SMILES,IC50 (HUVEC [1]) [mg/L],inhibition at 10 µg/mL (HUVEC [2]) [%]
CC1(C)CCC[C@]2(C)[C@H]3CC(=O)O[C@]3(C)CC[C@@H]12,> 50,–
C=C1[C@H](O[Si](C)(C)C(C)(C)C)C[C@H]2C(C)(C)CCC[C@]2(C)[C@H]1/C=C/c1ccoc1,> 50,5
C=C1[C@@H](O[Si](C)(C)C(C)(C)C)C[C@H]2C(C)(C)CCC[C@]2(C)[C@H]1C[C@@H](O)c1ccoc1,3.76,10
C=C1[C@@H](O)C[C@H]2C(C)(C)CCC[C@]2(C)[C@H]1C[C@@H](O)c1ccoc1,15,0
C=C1[C@@H](O)C[C@H]2C(C)(C)CCC[C@]2(C)[C@H]1C[C@H](O)c1ccoc1,29.7,10
C=C1[C@@H](O[Si](C)(C)C(C)(C)C)C[C@H]2C(C)(C)CCC[C@]2(C)[C@H]1/C=C/c1ccoc1,> 50,22
C=C1[C@@H](O[Si](C)(C)C(C)(C)C)C[C@H]2C(C)(C)CCC[C@]2(C)[C@H]1C[C@H](O)c1ccoc1,7.71,20
C=C1[C@H](O)C[C@H]2C(C)(C)CCC[C@]2(C)[C@H]1/C=C/c1ccoc1,3.12,90
C=C1[C@@H](O)C[C@H]2C(C)(C)CCC[C@]2(C)[C@H]1/C=C/c1ccoc1 [CORONARIN A],4.22,55
C=C[C@](C)(O)CC[C@@H]1[C@@]2(C)CCCC(C)(C)[C@@H]2CC[C@@]1(C)O [SCLAREOL],> 50,–
